# Test results taken from ChEMBL document CHEMBL1148959, “Annoglabayin, a novel dimeric kaurane diterpenoid, and apoptosis in Hep G2 cells of annomontacin from the fruits of Annona glabra” (2004).
# Experiments:
# Assay type in all cases: functional
# HepG2 [1] = test: Cell cycle arrest in human HepG2 cells assessed as accumulation at S phase at 75 uM after 24 hrs using propidium iodide staining by FACS
# In short: (§1)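 Hep G2 cells seeded at 5 × 10^5 per 60 mm dish 48 h ahead in DMEM with 10% FCS and antibiotics. Exposed 24 h; compound from DMSO stock diluted in medium. Adherent and floating cells pooled, fixed in PBS-MeOH (1:2) at 4 °C ≥18 h, then stained 30 min at room temperature in the dark with 50 µg/mL PI plus 50 µg/mL RNaseA. Flow cytometry at 488 nm excitation, emission >580 nm, doublets gated out; subG1 taken as the subdiploid fraction.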
# HepG2 [2] = test: Induction of apoptosis in human HepG2 cells assessed as cellular membrane damage at 100 uM after 9 hrs using propidium iodide staining by FACS
# In short: (§2)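 Treated or untreated for 3, 6, 9 or 24 h at 100 µM, Hep G2 cells were trypsinized and stained 10 min with 5 µg/mL PI. Argon laser excitation at 488 nm, emission >580 nm, ≥10 000 cells counted. Cells were classed as intact or membrane-damaged after gating out debris. At least three runs; a representative run is shown.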
# HepG2 [3] = test: Cell cycle arrest in human HepG2 cells assessed as accumulation at G2M phase at 75 uM after 24 hrs using propidium iodide staining by FACS; in short: as §1
# HepG2 [4] = test: Induction of early apoptosis in human HepG2 cells assessed as number of cells with decreased mitochondrial transmembrane potential at 100 uM after 6 hrs using rhodamine 123 staining by FACS
# In short: (§3)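 Hep G2 cells seeded 5 × 105 per 60 mm dish 48 h ahead in DMEM with 10% FCS, penicillin, streptomycin and amphotericin B. Compound diluted into medium from a 200 mM DMSO stock and applied for 3, 6, 9 or 24 h; untreated cells as control. Medium then replaced with 5 µM rhodamine 123 for 30 min in the dark. Cells trypsinized and mean rhodamine 123 fluorescence read by flow cytometry. Run at least three times, with a representative experiment shown.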
# HepG2 [5] = test: Cell cycle arrest in human HepG2 cells assessed as accumulation at subG1 phase at 100 uM after 24 hrs using propidium iodide staining by FACS; in short: as §1
# HepG2 [6] = test: Induction of apoptosis in human HepG2 cells assessed as cellular membrane damage at 100 uM after 3 hrs using propidium iodide staining by FACS; in short: as §2
# HepG2 [7] = test: Cell cycle arrest in human HepG2 cells assessed as accumulation at subG1 phase at 50 uM after 24 hrs using propidium iodide staining by FACS; in short: as §1
# HepG2 [8] = test: Cell cycle arrest in human HepG2 cells assessed as accumulation at G2M phase at 100 uM after 24 hrs using propidium iodide staining by FACS; in short: as §1
# HepG2 [9] = test: Cell cycle arrest in human HepG2 cells assessed as accumulation at G1 phase at 50 uM after 24 hrs using propidium iodide staining by FACS; in short: as §1
# HepG2 [10] = test: Induction of early apoptosis in human HepG2 cells assessed as number of cells with decreased mitochondrial transmembrane potential at 100 uM after 3 hrs using rhodamine 123 staining by FACS; in short: as §3
# HepG2 [11] = test: Cell cycle arrest in human HepG2 cells assessed as accumulation at G1 phase at 25 uM after 24 hrs using propidium iodide staining by FACS; in short: as §1
# HepG2 [12] = test: Cell cycle arrest in human HepG2 cells assessed as accumulation at G1 phase at 75 uM after 24 hrs using propidium iodide staining by FACS; in short: as §1
# HepG2 [13] = test: Cell cycle arrest in human HepG2 cells assessed as accumulation at S phase at 50 uM after 24 hrs using propidium iodide staining by FACS; in short: as §1
# HepG2 [14] = test: Effect on morphology in human HepG2 cells assessed as low cellular shape change at 100 uM after 3 hrs by FACS
# In short: (§4)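 Hep G2 cells in DMEM/10% FCS were treated with or without 100 µM for 3, 6, 9 or 24 h, then trypsinized. Forward scatter (size) and side scatter (granularity) were read by flow cytometry. Normal versus low shape change was expressed as a percentage after gating out cellular debris. At least three runs; a representative run is shown.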
# HepG2 [15] = test: Cell cycle arrest in human HepG2 cells assessed as accumulation at G2M phase at 50 uM after 24 hrs using propidium iodide staining by FACS; in short: as §1
# HepG2 [16] = test: Effect on morphology in human HepG2 cells assessed as low cellular shape change at 100 uM after 9 hrs by FACS; in short: as §4
# HepG2 [17] = test: Cell cycle arrest in human HepG2 cells assessed as accumulation at S phase at 100 uM after 24 hrs using propidium iodide staining by FACS; in short: as §1
# HepG2 [18] = test: Induction of early apoptosis in human HepG2 cells assessed as number of cells with decreased mitochondrial transmembrane potential at 100 uM after 24 hrs using rhodamine 123 staining by FACS; in short: as §3
# HepG2 [19] = test: Cell cycle arrest in human HepG2 cells assessed as accumulation at G2M phase at 25 uM after 24 hrs using propidium iodide staining by FACS; in short: as §1
# HepG2 [20] = test: Induction of apoptosis in human HepG2 cells assessed as cellular membrane damage at 100 uM after 24 hrs using propidium iodide staining by FACS; in short: as §2
# HepG2 [21] = test: Effect on morphology in human HepG2 cells assessed as low cellular shape change at 100 uM after 6 hrs by FACS; in short: as §4
# HepG2 [22] = test: Cell cycle arrest in human HepG2 cells assessed as accumulation at subG1 phase at 25 uM after 24 hrs using propidium iodide staining by FACS; in short: as §1
# HepG2 [23] = test: Induction of apoptosis in human HepG2 cells assessed as cellular membrane damage at 100 uM after 6 hrs using propidium iodide staining by FACS; in short: as §2
# HepG2 [24] = test: Cell cycle arrest in human HepG2 cells assessed as accumulation at subG1 phase at 75 uM after 24 hrs using propidium iodide staining by FACS; in short: as §1
# HepG2 [25] = test: Induction of early apoptosis in human HepG2 cells assessed as number of cells with decreased mitochondrial transmembrane potential at 100 uM after 9 hrs using rhodamine 123 staining by FACS; in short: as §3
# HepG2 [26] = test: Cell cycle arrest in human HepG2 cells assessed as accumulation at S phase at 25 uM after 24 hrs using propidium iodide staining by FACS; in short: as §1
# HepG2 [27] = test: Cell cycle arrest in human HepG2 cells assessed as accumulation at G1 phase at 100 uM after 24 hrs using propidium iodide staining by FACS; in short: as §1
# HepG2 [28] = test: Effect on morphology in human HepG2 cells assessed as low cellular shape change at 100 uM after 24 hrs by FACS; in short: as §4
structure (smiles),measurement,setting,value
CCCCCCCCCCCC[C@H](O)[C@@H]1CC[C@@H]([C@@H](O)CCCCCCC(O)CCCCC[C@@H](O)CC2=C[C@H](C)OC2=O)O1 (stereo partly drawn) [ANNOMONTACIN],Activity,HepG2 [1],35.9%
same,Activity,HepG2 [2],32.4%
same,Activity,HepG2 [3],9.8%
same,Flu intensity,HepG2 [4],241
same,Activity,HepG2 [5],58.3%
same,Activity,HepG2 [6],7.1%
same,Activity,HepG2 [7],12.2%
same,Activity,HepG2 [8],10.4%
same,Activity,HepG2 [9],54.6%
same,Flu intensity,HepG2 [10],367
same,Activity,HepG2 [11],50.2%
same,Activity,HepG2 [12],54.3%
same,Activity,HepG2 [13],37.1%
same,Activity,HepG2 [14],40.1%
same,Activity,HepG2 [15],8.3%
same,Activity,HepG2 [16],75.4%
same,Activity,HepG2 [17],32.9%
same,Flu intensity,HepG2 [18],75
same,Activity,HepG2 [19],10.8%
same,Activity,HepG2 [20],69.5%
same,Activity,HepG2 [21],50.5%
same,Activity,HepG2 [22],4.4%
same,Activity,HepG2 [23],6.9%
same,Activity,HepG2 [24],50.7%
same,Flu intensity,HepG2 [25],213
same,Activity,HepG2 [26],39.1%
same,Activity,HepG2 [27],56.7%
same,Activity,HepG2 [28],80.1%
